Experiment [1] concerns the target T1, Acetylcholinesterase (Homo sapiens, UniProt P22303). The experiment can be described thus: Inhibition of human AChE using acetylthiocholine iodide as substrate at 10 uM incubated for 1 mins by spectrophotometric Ellman's method. Put shortly: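 Recombinant human AChE, modified Ellman assay; compound in DMSO (single 10 μM screen) preincubated 5 min with enzyme and 5 mM DTNB in pH 7.4 phosphate buffer. […] Triplicate.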

Experiment [2] addresses T2, Cholinesterase (Homo sapiens, UniProt P06276). The experiment can be described thus: Reversible binding affinity to human BChE using butyrylthiocholine iodide as substrate assessed as reduction in Vmax at 0.445 to 1.400 micromol/L preincubated for 5 min followed by substrate addition and measured after 1 mins by Lineweaver-Burk plot analysis. To be noted: dose 0.445-1.4 µmol/L, time 6.0 min. In a few lines: (§1)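 Recombinant human BChE at final activity 0.002 U/μL in phosphate buffer. […] Km, Vmax, Ki and Ki' came from nonlinear regression of velocity curves. Lineweaver–Burk plots were drawn by linear regression.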

Experiment [3] addresses T2, Cholinesterase. The experiment can be described thus: Reversible binding affinity to human BChE using butyrylthiocholine iodide as substrate assessed as reduction in Km at 0.445 to 1.400 micromol/L preincubated for 5 min followed by substrate addition and measured after 1 mins by Lineweaver-Burk plot analysis. The settings on record: dose 0.445-1.4 µmol/L, time 6.0 min. Put shortly: as §1

In experiment [4] the target is T2, Cholinesterase. The experiment can be described thus: Inhibition of human BChE using butyrylthiocholine iodide as substrate incubated for 1 mins by spectrophotometric Ellman's method. (DTNB colorimetry detects thiols as they appear.)
Experiment [5] has as its target T1, Acetylcholinesterase. Description: Inhibition of human AChE using acetylthiocholine iodide as substrate incubated for 1 mins by spectrophotometric Ellman's method. In a few lines: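 Modified Ellman assay on recombinant human AChE (acetylthiocholine) or human BChE (butyrylthiocholine). Enzyme, 5 mM DTNB and DMSO compound dilutions at several concentrations preincubated 5 min in pH 7.4 phosphate buffer. Reaction started with 10 mM substrate, ΔA read at 412 nm for 1 min. IC50 is the mean ± SEM of three independent runs, each in triplicate.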

Calls of active or inactive are those of the source. The rule behind the calls is not given here.

T1 sequence (P22303 whole entry): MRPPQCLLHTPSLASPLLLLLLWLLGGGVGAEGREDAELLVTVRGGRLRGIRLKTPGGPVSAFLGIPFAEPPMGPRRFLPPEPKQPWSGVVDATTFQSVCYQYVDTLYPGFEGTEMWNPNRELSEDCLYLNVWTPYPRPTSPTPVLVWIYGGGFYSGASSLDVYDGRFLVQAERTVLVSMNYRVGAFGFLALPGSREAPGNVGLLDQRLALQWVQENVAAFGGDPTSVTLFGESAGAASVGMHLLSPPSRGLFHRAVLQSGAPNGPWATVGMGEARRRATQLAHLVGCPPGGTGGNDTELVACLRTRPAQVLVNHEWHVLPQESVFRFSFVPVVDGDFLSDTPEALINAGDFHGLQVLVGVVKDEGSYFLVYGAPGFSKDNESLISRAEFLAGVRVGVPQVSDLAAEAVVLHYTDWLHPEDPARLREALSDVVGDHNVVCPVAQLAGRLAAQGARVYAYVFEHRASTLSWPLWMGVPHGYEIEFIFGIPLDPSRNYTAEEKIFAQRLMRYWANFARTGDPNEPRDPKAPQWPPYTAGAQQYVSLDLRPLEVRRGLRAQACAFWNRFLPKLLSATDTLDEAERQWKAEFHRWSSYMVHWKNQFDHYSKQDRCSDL
T2 sequence (P06276 whole entry): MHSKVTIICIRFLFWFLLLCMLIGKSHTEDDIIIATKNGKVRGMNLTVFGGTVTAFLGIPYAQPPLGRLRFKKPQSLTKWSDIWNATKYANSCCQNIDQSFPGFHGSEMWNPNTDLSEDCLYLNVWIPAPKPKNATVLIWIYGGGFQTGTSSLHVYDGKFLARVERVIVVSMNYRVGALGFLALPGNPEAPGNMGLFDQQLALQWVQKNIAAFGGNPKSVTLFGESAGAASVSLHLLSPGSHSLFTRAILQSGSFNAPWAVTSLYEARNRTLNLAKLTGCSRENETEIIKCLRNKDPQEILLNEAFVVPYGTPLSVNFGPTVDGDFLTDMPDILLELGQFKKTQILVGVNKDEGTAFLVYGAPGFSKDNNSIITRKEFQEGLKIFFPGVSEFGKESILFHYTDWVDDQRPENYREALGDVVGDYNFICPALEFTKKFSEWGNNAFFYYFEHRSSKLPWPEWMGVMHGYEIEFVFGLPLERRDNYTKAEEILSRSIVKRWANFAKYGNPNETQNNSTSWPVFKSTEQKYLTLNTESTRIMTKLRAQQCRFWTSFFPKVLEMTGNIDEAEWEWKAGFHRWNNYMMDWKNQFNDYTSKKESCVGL

On to `CCCOc1ccc(CCN(CCC)Cc2ccc(OCc3ccccc3)cc2)cc1`, for which, at Acetylcholinesterase [1], the inhibition entry is “inactive”.

Regarding `COc1ccccc1CCNCc1ccc(OCc2ccccc2)cc1`, at Acetylcholinesterase [1], the inhibition entry was “inactive”.

As for `COc1ccc(CNCc2cccc(OCc3ccccc3)c2)cc1OC`, the inhibition result at Acetylcholinesterase [1] was “inactive”.

As to `C=CCN(CCCc1ccccc1)Cc1cccc(OCc2ccccc2)c1`, at Acetylcholinesterase [1], the inhibition entry was “inactive”.

As to `CCN(CCc1ccccc1)Cc1cccc(OCc2ccccc2)c1`, the inhibition entry at Acetylcholinesterase [1] is “inactive”.

`COc1ccc(CCNCc2ccc(OCc3ccccc3)cc2)cc1`: on Acetylcholinesterase [1], the inhibition entry was “inactive”.

For the molecule `COc1cccc(CCNCc2cccc(OCc3ccccc3)c2)c1`, at Acetylcholinesterase [1], the inhibition entry was “inactive”.

Take `CCCN(CCCc1ccccc1)Cc1cccc(OCc2ccccc2)c1`: the inhibition entry on Acetylcholinesterase [1] is “inactive”.

For the molecule `CCCN(CCc1ccc(O)cc1)Cc1ccc(OCc2ccccc2)cc1`, the inhibition entry on Acetylcholinesterase [1] is “inactive”. For the same molecule, the outcome at Cholinesterase [2] and at Cholinesterase [3] was Active.

With `C=CCN(CCc1ccc(O)cc1)Cc1cccc(OCc2ccccc2)c1`, on Acetylcholinesterase [1], the inhibition result was “inactive”.

Turning to `CC(CNCc1ccc(OCc2ccccc2)cc1)c1ccccc1` (stereo not given), on Acetylcholinesterase [1], the inhibition result was “inactive”.

Turning to `CCCN(CCc1ccccc1)Cc1cccc(OCc2ccccc2)c1`, the inhibition result on Acetylcholinesterase [1] was “inactive”.

As to `CCCN(CCCc1ccccc1)Cc1ccc(OCc2ccccc2)cc1`, on Acetylcholinesterase [1], the inhibition entry was “inactive”.

Consider `c1ccc(COc2ccc(CNCCc3ccccn3)cc2)cc1`, for which, on Acetylcholinesterase [1], the inhibition result is “inactive”.

Consider `Oc1ccc(CCNCc2ccc(OCc3ccccc3)cc2)cc1`, for which, on Acetylcholinesterase [1], the inhibition result is “inactive”.

Consider `CCN(Cc1ccccc1)Cc1ccc(OCc2ccccc2)cc1`, for which the inhibition entry at Acetylcholinesterase [1] was “inactive”.

With `c1ccc(COc2ccc(CNCc3ccccn3)cc2)cc1`, the inhibition entry on Acetylcholinesterase [1] is “inactive”.

As to `CC(CNCc1cccc(OCc2ccccc2)c1)c1ccccc1` (stereo not given), the inhibition entry on Acetylcholinesterase [1] was “inactive”.

With `CCCN(Cc1ccc(OCc2ccccc2)cc1)C(C)CCc1ccccc1` (stereo not given), on Acetylcholinesterase [1], the inhibition entry was “inactive”.

Take `CCN(CCCc1ccccc1)Cc1cccc(OCc2ccccc2)c1`: the inhibition result at Acetylcholinesterase [1] is “inactive”.

With `C=CCOc1ccc(CCN(CC=C)Cc2cccc(OCc3ccccc3)c2)cc1`, the inhibition entry at Acetylcholinesterase [1] was “inactive”.

`c1ccc(CCCNCc2cccc(OCc3ccccc3)c2)cc1`: the inhibition entry at Acetylcholinesterase [1] is “inactive”.

For the molecule `Oc1ccc(CCNCc2cccc(OCc3ccccc3)c2)cc1`, the inhibition entry on Acetylcholinesterase [1] was “inactive”.

As to `c1ccc(CNCc2ccc(OCc3ccccc3)cc2)cc1`, the inhibition result on Acetylcholinesterase [1] was “inactive”.

As to `C=CCOc1ccc(CCNCc2cccc(OCc3ccccc3)c2)cc1`, the inhibition entry at Acetylcholinesterase [1] was “inactive”.

In the case of `C=CCOc1ccc(CCN(CC=C)Cc2ccc(OCc3ccccc3)c(OC)c2)cc1`, the IC50 against Cholinesterase [4] was greater than 10 µM.

As for `Clc1ccc(CCNCc2ccc(OCc3ccccc3)cc2)cc1`, the inhibition result on Acetylcholinesterase [1] is “inactive”.

For `c1ccc(CCNCc2ccc(OCc3ccccc3)cc2)cc1`, at Acetylcholinesterase [1], the inhibition result was “inactive”.

Consider `COc1cccc(CCNCc2ccc(OCc3ccccc3)cc2)c1`, for which the inhibition entry on Acetylcholinesterase [1] is “inactive”.

On to `COc1ccccc1CCNCc1cccc(OCc2ccccc2)c1`, for which the inhibition result on Acetylcholinesterase [1] is “inactive”.

In the case of `Clc1cccc(NCc2cccc(OCc3ccccc3)c2)c1`, the inhibition result on Acetylcholinesterase [1] is “inactive”.

`c1ccc(CCCCNCc2ccc(OCc3ccccc3)cc2)cc1`: at Acetylcholinesterase [1], the inhibition result is “inactive”.

As for `C=CCN(CCc1ccccc1)Cc1cccc(OCc2ccccc2)c1`, the inhibition entry at Acetylcholinesterase [1] is “inactive”.

`COc1ccc(CCNCc2cccc(OCc3ccccc3)c2)cc1`: on Acetylcholinesterase [1], the inhibition result was “inactive”.

Take `CN(CCc1ccc(O)cc1)Cc1cc2c(cc1-c1cccc3c1N(C)CC3)OCO2`: at Acetylcholinesterase [5], the IC50 is greater than 100 µM.

For `c1ccc(CNCc2cccc(OCc3ccccc3)c2)cc1`, the inhibition entry at Acetylcholinesterase [1] was “inactive”.

Take `CCN(Cc1ccc(OCc2ccccc2)cc1)C(C)CCc1ccccc1` (stereo not given): the inhibition result at Acetylcholinesterase [1] is “inactive”.

In the case of `c1ccc(CCCNCc2ccc(OCc3ccccc3)cc2)cc1`, the inhibition result at Acetylcholinesterase [1] was “inactive”.

Take `CCN(Cc1ccccc1)Cc1cccc(OCc2ccccc2)c1`: the inhibition result on Acetylcholinesterase [1] is “inactive”.

Take `c1ccc(CCNCc2cccc(OCc3ccccc3)c2)cc1`: on Acetylcholinesterase [1], the inhibition entry was “inactive”.

`C=CCN(Cc1ccccc1)Cc1cccc(OCc2ccccc2)c1`: at Acetylcholinesterase [1], the inhibition entry is “inactive”.

With `CC(CCc1ccccc1)NCc1ccc(OCc2ccccc2)cc1` (stereo not given), the inhibition result at Acetylcholinesterase [1] is “inactive”.

Regarding `CCCN(Cc1ccccc1)Cc1ccc(OCc2ccccc2)cc1`, the inhibition result at Acetylcholinesterase [1] is “inactive”.

A word on the IC50: it is the concentration at which inhibition is half-maximal. Read a low IC50 as inhibition by little substance.

For the origin of these results see ChEMBL document CHEMBL5532688, “Carltonine-derived compounds for targeted butyrylcholinesterase inhibition” (RSC Med Chem, 2024).
